Experimental findings from ChEMBL document CHEMBL3352439, “γ-Butyrolactone, cytochalasin, cyclic carbonate, eutypinic acid, and phenalenone derivatives from the soil fungus Aspergillus sp. PSU-RSPG185” (J Nat Prod, 2014) are described below.

Calls of active or inactive are those of the source. The rule behind the calls is not given here.

For one experiment, the system named is KB. Description: Cytotoxicity against human KB cells by colorimetric method. In kind it is functional, cell-based. In short, it runs like this:
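KB cells assayed by the method of O'Brien and coworkers; ellipticine as reference compound; IC50 derived.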

The next experiment has as its system Plasmodium falciparum. Put plainly: Antimalarial activity against multidrug-resistant Plasmodium falciparum K1 assessed as [3H]-hypoxanthine incorporation 24 to 42 hrs by scintillation counting analysis. The format is functional, organism-based. In short, it runs like this:
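Microculture radioisotope technique against multidrug-resistant K1 parasites; dihydroartemisinin as reference drug.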

Experiment [1] concerns Mycobacterium tuberculosis. Description: Antimicrobial activity against Mycobacterium tuberculosis H37Ra assessed as growth inhibition by green fluorescent protein-based fluorescent detection. In kind it is functional, organism-based. In short, it runs like this: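 Growth inhibition read by GFP-based fluorescence; isoniazid as reference drug; result reported as MIC.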
The test system of a further experiment is Vero. Description: Cytotoxicity against african green monkey Vero cells by colorimetric method. The format is cell-based. As to conditions: Chlorocebus sabaeus. In short, it runs like this:
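Vero cells assayed by a colorimetric method; ellipticine as reference compound; IC50 derived.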

With `COc1c(O)c2c3c(c(O)cc(C)c3c1O)C(=O)[C@](C)(C/C=C(\C)CC/C=C(\C)CC[C@@H](O)C(C)(C)O)C2=O`, the inhibition result in the experiment with KB is “inactive”. Further, the result (in the experiment with Plasmodium falciparum; in experiment [1]) was inactive.
Usually IC50 stands for the point on the concentration scale where inhibition reaches its midpoint. `CO[C@@]1(C/C=C(\C)CC/C=C(\C)CC[C@@H](O)C(C)(C)O)C(=O)c2c(O)cc(C)c3c(O)c(C)c(O)c(c23)C1=O`: the IC50 is 48.4 µM with KB and 34.2 µM in the experiment with Vero. In addition, the result (in the experiment with Plasmodium falciparum; in experiment [1]) was inactive.
Turning to `C=C(C)C#Cc1cc(C(=O)O)ccc1O`, the inhibition entry in the experiment with KB was “inactive”. Also, the outcome (in the experiment on Plasmodium falciparum; in experiment [1]) was inactive.
Take `CC1=C[C@@H]2[C@H]3[C@H]([C@H](O)C(=O)[C@]24C(=O)N[C@@H](CC(C)C)[C@@H]4[C@@H]1C)[C@@H](O)CCC[C@]3(C)O`: the inhibition entry in the experiment on KB is “inactive”. Moreover, the outcome (in the experiment with Plasmodium falciparum; in experiment [1]) was inactive.
